Measured values taken from ChEMBL document CHEMBL4024804 (J Med Chem, 2018).
Active and inactive are the calls of the source. The rule behind the calls is not given here.

Tests used:
A-375 = experiment: Cytotoxicity against human A375 cells after 72 hrs by MTS assay; format: functional, cell-based; details: A-375, 72 h
In short: (§1)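 Melanoma cells grown in DMEM with 10% FBS and seeded at 1800–3500 cells per well, then incubated overnight. Cells treated for 72 h with 10 concentrations from 0.03 nM to 1 μM, with DMSO vehicle, in four replicates. MTS added for at least 1 h at 37 °C and absorbance read at 490 nm. IC50 obtained by nonlinear regression.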

M14 = experiment: Cytotoxicity against human M14 cells after 72 hrs by MTS assay; format: functional, cell-based; details: M14, 72 h; in short: as §1
RPMI-7951 = experiment: Cytotoxicity against human RPMI7951 cells after 72 hrs by MTS assay; format: functional, cell-based; details: RPMI-7951, 72 h; in short: as §1
Liver = experiment: Half life in human liver microsomes by UPLC-MS analysis; format: ADME, microsome
In short: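 Compound at 10 mM in DMSO diluted into human liver microsomes (0.6381 mg/mL protein) in 0.1 M potassium phosphate pH 7.4 with EDTA. NADPH regenerating system added, incubated at 37 °C for 0–4 h in triplicate. Quenched with cold acetonitrile containing warfarin as internal standard, analysed by UPLC–MS SIR. ke from log-linear regression; t1/2 = ln 2/ke.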

Homo sapiens [1] = species: Homo sapiens; experiment: Inhibition of tubulin polymerization in human WM164 cells assessed as fragmentation of microtubules at 100 nM after 18 hrs using DAPI by immunofluorescence-based confocal microscopic method; format: cell-based
In short: (§2)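 WM164 cells on glass coverslips (125 000 cells/well), incubated overnight, treated 18 h with 100 nM compound or DMSO vehicle. Stained with anti-α-tubulin and Alexa Fluor 647 anti-mouse IgG, mounted in DAPI-containing medium, and imaged by confocal microscopy.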

Homo sapiens [2] = species: Homo sapiens; experiment: Inhibition of tubulin polymerization in human WM164 cells assessed as decrease in polymeric tubulin filaments at 100 nM after 18 hrs using DAPI by immunofluorescence-based confocal microscopic method; format: cell-based; in short: as §2
Homo sapiens [3] = species: Homo sapiens; experiment: Inhibition of tubulin polymerization in human WM164 cells assessed as increase in cytoplasmic soluble tubulin levels at 100 nM after 18 hrs using DAPI by immunofluorescence-based confocal microscopic method; format: cell-based; in short: as §2
PC-3 = experiment: Cytotoxicity against human PC3 cells after 72 hrs by MTS assay; format: functional, cell-based; details: PC-3, 72 h
In short: (§3)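 Cells treated 72 h at 10 concentrations, 0.03 nM–1 μM, n = 4. MTS read at 490 nm; IC50 by nonlinear regression. RI = resistant IC50 / parental IC50.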

[4] = Cytotoxicity against human PC3-TxR cells after 72 hrs by MTS assay; format: functional, cell-based; in short: as §3
[5] = Resistance index, ratio of IC50 for human PC3-TxR cells to IC50 for human PC3 cells; format: functional
In short: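 Cells were treated 72 h with 10 concentrations from 0.03 nM to 1 μM, four replicates, A490 read. IC50 by nonlinear regression. RI = IC50 resistant / IC50 parental.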

DU-145 = experiment: Cytotoxicity against human DU145 cells after 72 hrs by MTS assay; format: functional, cell-based; details: DU-145, 72 h; in short: as §3
[6] = Cytotoxicity against human DU145-TxR cells after 72 hrs by MTS assay; format: functional, cell-based; in short: as §3
[7] = Resistance index, ratio of IC50 for human DU145-TxR cells to IC50 for human DU145 cells; format: functional; in short: as §3

SMILES | IC50 (A-375) [µM] | IC50 (M14) [µM] | IC50 (RPMI-7951) [µM] | further results
COc1ccc2c(c1)OCCN2c1nc(Cl)nc2ncccc12 | 0.223 | 0.269 | 0.405 | 
COc1ccc(N(C)c2nc(Cl)nc3ncccc23)cc1OC | 0.039 | 0.0395 | 0.0475 | 
COc1ccc2c(c1)C(=O)CCN2c1nc(Cl)nc2ncccc12 | > 1 | > 1 | > 1 | 
COc1ccc2c(c1)CCCN2c1nc(C)nc2onc(C)c12 | 0.0161 | 0.0188 | 0.0176 | t1/2 (Liver): 51.6 min
COc1ccc2c(c1)CCCN2c1nc(Cl)nc2cccnc12 | 0.004 | 0.0042 | 0.0044 | 
CC(=O)O[C@@]12CO[C@@H]1C[C@H](O)[C@@]1(C)C(=O)[C@H](O)C3=C(C)[C@@H](OC(=O)[C@H](O)[C@@H](NC(=O)OC(C)(C)C)c4ccccc4)C[C@@](O)([C@@H](OC(=O)c4ccccc4)[C@H]21)C3(C)C [DOCETAXEL ANHYDROUS] |  |  |  | inhibition (Homo sapiens [1]): inactive; inhibition (Homo sapiens [2]): inactive; inhibition (Homo sapiens [3]): inactive; IC50 (PC-3): 0.0005 µM; IC50 [4]: 0.0279 µM; Ratio IC50 [5]: 55.8; IC50 (DU-145): 0.0001 µM; IC50 [6]: 0.352 µM; Ratio IC50 [7]: >3523
COc1ccc2c(c1)C(O)CCN2c1nc(Cl)nc2ncccc12 (centres undefined) | 0.0361 | 0.0526 | 0.0419 | 
COc1ccc2c(c1)CCCN2c1nc(Cl)nc2c(C)csc12 | 0.049 | 0.0526 | 0.0913 | 
COc1cc(N(C)c2nc(Cl)nc3ncccc23)cc(OC)c1OC | > 1 | > 1 | > 1 | 
